# Experimental data as given in the RNAGym collection of RNA variant scans (doi:10.1101/gad.245936.114).
# Variants at the floor of the assay were thinned out.
# B1: tRNA (parent)
# chain: CUCUCGGUAGCCAAGUUGGUUUAAGGCGCAAGACUUUAAUUUAUCACUACGAAAUCUUGAGAUCGGGCGUUCGACUCGCCCCCGGGAGAUUUUUUCCUCGAGCAA
# Variants of: B1
# Test: nonsense suppression (GFP-seq) (ratio to wild type); higher = more function; SUP4oc tRNA, yeast GFP reporter sort-seq
# In short: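 Yeast were grown in raffinose/galactose medium with 80 mg/L adenine, each strain bearing a genome-integrated ochre-suppressor tRNA variant from a ~3% random-mutation library, a galactose-driven GFP ochre reporter, and RFP. After sorting into GFP/RFP bins, every bin was sequenced on an Illumina platform at phred ≥30. The GFPSEQ value, a measure of nonsense suppression, is the weighted bin median GFP/RFP relative to the unmutated parent tRNA, using each variant's estimated cell share per bin as the weight. Only variants with ≥100 reads and ≥30 cells were included.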
row,Variant,nonsense suppression
1,A62G C80U C81G,≤ 0.026
2,G6U U76G,≤ 0.026
3,C1A A24C A60C U63G C72G C77G,≤ 0.026
4,U20G G26C,≤ 0.026
5,C1U G78A,0.0525
6,C12U C27U G61C,≤ 0.026
7,G10C G73C A87U,≤ 0.026
8,U17G G66U G69A,≤ 0.026
9,U22G C29U G32A,≤ 0.026
10,C5A A60C,0.0331
11,U4A U17G G69A G78U,≤ 0.026
12,C29A A54U C56U G66C,≤ 0.026
13,C12U C75G,1.23
14,A24C A60G,0.258
15,G61C G78U,0.13
16,A60G G85A,1.16
17,G28A A54U,1.1
18,U8C G18U U22A U35G U71A C80G,≤ 0.026
19,C27U A62U,0.0346
20,G15A U22C,0.147
21,C1A U8G C12U A14C G85U,≤ 0.026
22,C68A C77A,≤ 0.026
23,U4A G18A C77A,≤ 0.026
24,A31G U57A,0.136

row,Variant,nonsense suppression
1,U17C G19A C27G,≤ 0.026
2,C34A U55A C80A,≤ 0.026
3,C29U A31G,0.0421
4,U55A A74C G88A,≤ 0.026
5,A54G G61A U76C C77G,≤ 0.026
6,U20G C81G,≤ 0.026
7,C56G A62G,≤ 0.026
8,A13U A14C U35A A60C C72U,≤ 0.026
9,C1U A54U G88A,0.209
10,A30G A33G,0.046
11,A23G A31G,0.0446
12,U8G G67C G85C,≤ 0.026
13,C5A U58A G78C,≤ 0.026
14,A9G A33U C34G U71A,≤ 0.026
15,C72U G85U,0.0294
16,U20G C79G A87G,≤ 0.026
17,A9G A60G,0.222
18,U63C C68U,0.228
19,C3A C29G A60C C81G,≤ 0.026
20,U22G A30G,0.781
21,A14G G61C,0.0278
22,C1U A62G C80A,≤ 0.026
23,G26U A31C G65C,≤ 0.026
24,A74U G78A,0.0557

row,Variant,nonsense suppression
1,U21G U63A,0.636
2,C83U,0.535
3,U2G C3U C27G G66A U70C,≤ 0.026
4,U4A A31U,0.0312
5,G6C U20A,≤ 0.026
6,G10U A31G,≤ 0.026
7,U4C U63C G67A,≤ 0.026
8,U17A G32C U71G,0.0947
9,C5U U76A C79A,≤ 0.026
10,A9U A54U,0.222
11,U57C G66U C81A,≤ 0.026
12,C1G A24U G28A A74C C81A A89G,≤ 0.026
13,G25U C56A G86U,≤ 0.026
14,A9G U20G C75G,0.831
15,C29U,1.07
16,C1U G26U C34G,≤ 0.026
17,U8C A31C A54U G85A G88A,≤ 0.026
18,U4G U17C,0.45
19,G15A G78A,0.0278
20,A24U G84A,0.0448
21,U21C G32U U58C,≤ 0.026
22,U2C C79G,≤ 0.026
23,U55A U71A,≤ 0.026
24,A60C A74G,0.0424

row,Variant,nonsense suppression
1,A13U U57A G65A,≤ 0.026
2,C11A G61A,0.22
3,U71C C77G G84A,≤ 0.026
4,U2G U58G C83G,≤ 0.026
5,U2G G85U,0.0411
6,U4A C79U,0.0353
7,C12U G25A,1.19
8,A62U U63C,≤ 0.026
9,A24C C72U,0.0288
10,U4G C5U,0.0955
11,C56U U58C G66U,≤ 0.026
12,U22C A30C G32U C82G,≤ 0.026
13,U70A U76G,0.183
14,A24C G25C A62U,≤ 0.026
15,C56A U63G,≤ 0.026
16,G18A U55A U58A,≤ 0.026
17,U57A U63C,0.0744
18,G10U C77G,≤ 0.026
19,A30U U63A,0.157
20,A9G A13C C34G U63A C81G G84A G86U,≤ 0.026
21,A31U A60C C75A,0.184
22,G7A A9C A54G,≤ 0.026
23,A9G U16G,0.551
24,A9G U16A,0.845

row,Variant,nonsense suppression
1,A9C U17G,0.595
2,A14U U71A,≤ 0.026
3,C3U A13G C34G,0.439
4,U17A U21C G85A,1.06
5,U20G G85U,0.81
6,C3G U8G,≤ 0.026
7,G10C A13G G15A U57C,≤ 0.026
8,A24G G61A U76C,0.0509
9,A23G C56G G65A U71G,≤ 0.026
10,C3U U57C G69A G73A G85A,≤ 0.026
11,U55C U63A,0.244
12,A9G G10A,0.0344
13,G25A G73A,0.0508
14,A13C A60G,0.392
15,C12A A31G,0.0261
16,U22C G25C,0.0473
17,A13C,1.13
18,U4A U20C A31U U71G C80A,≤ 0.026
19,G7C A33U G73A,≤ 0.026
20,U58A U70C A74G,≤ 0.026
21,G59A U76G C77A,≤ 0.026
22,A24U G85C,≤ 0.026
23,A9G G61U C75G,1.12
24,A24C U55C,0.365

row,Variant,nonsense suppression
1,U21A U55C C79U,≤ 0.026
2,A74U C79U,0.0357
3,U8C C12A C68A C72U,≤ 0.026
4,U20A A87G,0.226
5,A9G G61A G85A,0.303
6,C12U A24U U71G,≤ 0.026
7,C27A G78U,0.0309
8,A54C U76C,0.232
9,A9G U17A,0.92
10,G28A G67A,0.209
11,U57G C68G C75G,≤ 0.026
12,U22C A33U,0.202
13,G25C C75A,0.826
14,A54U C56A C72U,≤ 0.026
15,U8A G32A,≤ 0.026
16,C12U A13C U20C A60C G85A,≤ 0.026
17,A60C C75U,0.167
18,G73C C83A,≤ 0.026
19,U4G U76A,0.109
20,A24C U57A,0.0454
21,A9G U76A,0.103
22,U22C G61A C79U,0.197
23,G32U C79A,≤ 0.026
24,C3U G7A U17G,≤ 0.026

row,Variant,nonsense suppression
1,U4C C34G C82U,0.179
2,A9G C82U,0.531
3,U17A A23C C68G,≤ 0.026
4,U4A C11A A14U,≤ 0.026
5,U57C C81U G84U,≤ 0.026
6,C1U A23G C29U C64G,≤ 0.026
7,C3A U4C,0.191
8,A30U G85A,0.52
9,U16G U17A,1.05
10,A9G G10U C80U A87C,≤ 0.026
11,G59U U70C C72A,≤ 0.026
12,U76C A87G,0.932
13,A60C G85C,0.0595
14,A31C C56G,≤ 0.026
15,U20G G73A,0.677
16,A24C C64G,≤ 0.026
17,A13C G28C,0.794
18,C1G A54C,0.0309
19,U63G U71C,0.028
20,G61C C80U,0.731
21,U55C C79U,0.183
22,A13C C75U,1.09
23,C27U G59U G61U G66U,≤ 0.026
